The source of these data is ChEMBL document CHEMBL5344432, “Identification of a Dual Autophagy and REV-ERB Inhibitor with in Vivo Anticancer Efficacy” (J Med Chem, 2024).

Each structure is given as a SMILES string. Calls of active or inactive are those of the source. No cut-off for these calls is given here. Where only a bound is given, the exact number is not on record here.

A short description of series [1]: Metabolic stability in mouse liver microsomes assessed as half life preincubated for 15 mins followed by NADPH addition and measured after 1 to 2 hrs by LC-MS/MS analysis. The format is ADME, Microsome. The note with it: liver microsomes, time 75-135 min. A digest of the protocol:
(§1)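 Microsomal stability assessed in mouse, human, rat or dog liver microsomes with NADPH cofactor. Half-life and percent parent remaining at 60 and 120 min reported. Mean of at least two independent experiments, each in two technical replicates.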
(In general: Liver microsomes are a subcellular fraction often used to study metabolism.)

A short description of series [2]: Metabolic stability in mouse liver microsomes assessed as half life preincubated for 15 mins followed by UDPGA addition and measured after 2 hrs by LC-MS/MS analysis. The format is ADME, Microsome. The note with it: time 135 min. The method, boiled down:
(§2)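 Mouse and human liver microsomes incubated with UDPGA cofactor. Half-life and percent parent remaining at 120 min reported. Mean of at least two independent experiments, each in two technical replicates.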

Series [3] can be described thus: Metabolic stability in human liver microsomes assessed as parent compound remaining preincubated for 15 mins followed by UDPGA addition and measured after 2 hrs by LC-MS/MS analysis. The format is ADME, Microsome. The note with it: time 135 min, read-out: Stability. The method, boiled down:
as §2

Series [4] is described as follows: Metabolic stability in rat liver microsomes assessed as half life preincubated for 15 mins followed by NADPH addition and measured after 1 to 2 hrs by LC-MS/MS analysis. Format: ADME, Microsome. The note with it: liver microsomes, time 75-135 min. The method, boiled down:
as §1

A short description of series [5]: Metabolic stability in dog liver microsomes assessed as half life preincubated for 15 mins followed by NADPH addition and measured after 1 to 2 hrs by LC-MS/MS analysis. Format: ADME, Canis lupus familiaris, Microsome. The note with it: liver microsomes, time 75-135 min. The method, boiled down:
as §1

Series [6] in a line: Metabolic stability in dog liver microsomes assessed as parent compound remaining preincubated for 15 mins followed by NADPH addition and measured after 1 to 2 hrs by LC-MS/MS analysis. The format is ADME, Canis lupus familiaris, Microsome. The note with it: time 75-135 min. The method, boiled down: as §1
The test system of series [7] is Capan-2. Briefly: Cytotoxicity against human Capan-2 cells. Format: functional. The method, boiled down:
(§3)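 Human cancer lines (A375, MDA-MB-231, OMM-1, UPMM-2, CAPAN-2, HepG2, HT-29, HCT116) treated up to 30 μM. CC50 derived from concentration–response viability plots. Mean ± SEM, n ≥ 6. Two-tailed unpaired t test used between compounds.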

In series [8] the test system is HT-29. The series can be described thus: Cytotoxicity against human HT-29 cells. Format: functional. The method, boiled down: as §3
Series [9] is described as follows: Half life in CD1 mouse at 10 mg/kg, ip measured upto 24 hrs. Format: ADME, organism-based. The note with it: in vivo. The method, boiled down:
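Female CD1 mice given a single 10 mg/kg ip dose. Plasma concentration–time profile analyzed by noncompartmental analysis for half-life and volume of distribution. A two-compartment model was also fitted.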

Series [10] can be described thus: Tolerability in CD1 mouse assessed as appearance of arched backs at 138 micromol/kg, ip. The format is toxicity. The note with it: in vivo, dose 138 µmol/kg. The method, boiled down: (§4)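 Female CD1 mice given daily ip injections at 138 μmol/kg (62 mg/kg). Animals observed for arched backs and lethargy.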
Series [11] can be described thus: Tolerability in CD1 mouse assessed as lethargy at 138 micromol/kg, ip. The format is toxicity. The note with it: in vivo, dose 138 µmol/kg. A digest of the protocol:
as §4

Series [12] is described as follows: Tolerability in CD1 mouse assessed as reduction in body weight at 138 micromol/kg, ip measured after 2 days. The format is toxicity, organism-based. The note with it: in vivo, 48 h, dose 138 µmol/kg, time 2 day. A digest of the protocol: (§5)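 Body weight tracked in female CD1 mice under three regimens: 138 μmol/kg (62 mg/kg) ip daily, assessed after 2 days; 138 μmol/kg every other day over 8 days; 69 μmol/kg (31 mg/kg) daily over 8 days.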

Series [13] can be described thus: Tolerability in CD1 mouse assessed as reduction in body weight at 138 micromol/kg, ip administered every other day for 8 days. Format: toxicity, organism-based. The note with it: in vivo, 192 h, dose 138 µmol/kg, time 8 day. The method, boiled down: as §5
Series [14] in a line: Tolerability in CD1 mouse assessed as change in food intake at 69 micromol/kg, ip administered as 3 days on and 2 days off schedule and measured after 15 days. The format is toxicity, organism-based. The note with it: in vivo, 360 h, dose 69 µmol/kg, time 15 day. A digest of the protocol: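 Female CD1 mice given 69 μmol/kg (31 mg/kg) ip, 3 days daily then 2 days off, or saline. Body weight, food intake and water intake monitored daily for 15 days. Weight expressed relative to the day before treatment (100%). Mean ± SEM, n = 3.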

The subject of series [15] is A-375. The series can be described thus: Antitumor activity against human A-375 cells xenografted in NMRI-Foxn1nu mouse assessed as effect on autophagy by measuring increase in LC3-II/LC3-I ratio expression at 30 mg/kg, ip administered for 2 days by immunoblotting analysis. Format: functional, organism-based. The note with it: time 2.0 day. A digest of the protocol: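 Female NMRI-Foxn1nu mice bearing flank subcutaneous xenografts of GFP-LC3 reporter A375 cells, matched for tumor size, given 30 mg/kg ip or saline for 2 days. Euthanized 48 h after first injection. Tumor lysates immunoblotted with anti-LC3B for GFP-LC3-I and GFP-LC3-II. n = 3; unpaired two-tailed t test versus saline.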

Series [16] relates to A-375. The series can be described thus: Antitumor activity against human A-375 cells xenografted in NMRI-Foxn1nu mouse assessed as tumor growth inhibition at 30 mg/kg, ip administered as 3 days on and 2 days off schedule and measured after 15 days. The format is functional. The note with it: A-375, 360 h, time 15 day, read-out: TGI. The method, boiled down:
(§6)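 Female NMRI-Foxn1nu mice with subcutaneous A375 flank tumors, grouped by matched tumor volume. Dosing: 30 mg/kg ip or saline, 3 days daily then 2 days off. Tumors measured by digital caliper until day 15. Excised tumors then sized as (W × D × L)/2 and weighed. n = 8; Mann–Whitney two-tailed test for the excised endpoints.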
(In general: A xenograft is tissue or cells of one species grown in another, often human tumour cells in immunodeficient mice.)

Series [17] relates to A-375. Briefly: Antitumor activity against human A-375 cells xenografted in NMRI-Foxn1nu mouse assessed as reduction in tumor volume at 30 mg/kg, ip administered as 3 days on and 2 days off schedule and measured after 15 days. The format is functional. The note with it: time 15 day. Details: scale not given: the % may be the effect or the level left. The method, boiled down: as §6

The nature of series [18]: Toxicity in NMRI-Foxn1nu mouse xenografted with human A-375 cells assessed as reduction in body weight at 30 mg/kg, ip administered as 3 days on and 2 days off schedule and measured after 15 days. The format is organism-based. The note with it: in vivo, 360 h, time 15 day. The method, boiled down:
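A375 xenograft-bearing female NMRI-Foxn1nu mice received 30 mg/kg ip or saline on a 3-days-on/2-days-off schedule. Body weight recorded daily to day 15, expressed relative to weight on the day before treatment (set to 100%). n = 8.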

Series [19] can be described thus: Inhibition of REV-ERBbeta (unknown origin) transcription expressed in HEK293 cells incubated for 24 hrs by gaussia luciferase based assay. The format is cell-based. The note with it: Homo sapiens, HEK293, 24 h. The method, boiled down: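 HEK-293 cells cotransfected with REV-ERBβ and a luciferase reporter driven by two repeats of a REV-ERB response element (RevRE) consensus, then treated across a concentration range. Luciferase activity is expressed as fold of DMSO vehicle, mean ± SEM, n = 6, and EC50 is taken from the concentration-response curve. A parallel reporter carrying a mutated RevRE served as a specificity control.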

The test system of series [20] is BT-474. Briefly: Inhibition of REV-ERBbeta in REV-ERBbeta knockout human BT-474 cells assessed as induction of BMAL1 expression at 5 uM after 24 hrs by qRT-PCR analysis. Format: cell-based. Background: In qPCR the cycle at which signal appears reflects the starting amount.
Series [21] has as its system A375 (human). Briefly: Inhibition of autophagy in human A375 cells expressing EGFP-LC3B assessed as accumulation of autophagosome after 24 hrs by Hoechst 33342 staining based fluorescent microscopy analysis. The note with it: dose 1.25-5 µM.
For series [22], the system named is Mus musculus. Briefly: In vivo inhibition of REV-ERB in human A375 cells xenografted in NMRI-Foxn1nu mouse assessed as increase in BMAL1 gene expression at 30 mg/kg, ip administered for 2 days and measured after 48 hrs.

What is called half-life is how long it takes for the measured level to halve. As usually defined, the CC50 is the concentration that lowers cell viability or growth by half. As usually defined, the EC50 is the concentration at which the effect is half-maximal. For `Fc1ccc(C2(NCc3ccc(F)c(CC4CCNCC4)c3)CCCC2)cc1`, the half-life is > 2 h in [1], > 2 h in series [2], > 1 h in series [4] and > 1 h in series [5]. Besides, in [3], the remaining at 2 h amounted to 95%. Besides, the Stability in series [6] worked out at 89%. Besides, the figures for the half-maximal cytotoxic concentration (CC50) in series [7] and in [8] were 6.86 µM and 4.74 µM, respectively. The compound also showed a t1/2 in series [9] of 9.67 h. In addition, the Activity entry is “Non-Toxic” in series [10]; “Non-Toxic” in series [11]; “Toxic” in [12]; “Toxic” in series [13]; “Non-Toxic” in series [14]; 60% in [17]. For the same compound, the Activity result in [18] is “Non-Toxic”. In series [15], the outcome was Active. Further, the inhibition in vivo at 30 mg/kg in [16] is 55%. Moreover, the EC50 in series [19] was found to be 3.61 µM. For the same compound, the inhibition entry in [20] is “inactive”. In addition, the inhibition entry in series [21] is “Dose-Dependent Effect”. Moreover, in [22], the inhibition result is “Active”.
